The values below come from ChEMBL document CHEMBL5131404, “Lipophilic quinolone derivatives: Synthesis and in vitro antibacterial evaluation” (2022).

Common to all, as to type: functional
Assay [1] relates to Escherichia coli. Description: Antibacterial activity against Escherichia coli 202. The essentials:
(§1)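 Broth microdilution MIC following CLSI guidelines. Strains were grown on Mueller-Hinton agar beforehand. The MIC is the lowest compound concentration that inhibits bacterial growth, determined at least three times in independent experiments.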

Assay [2] deals with Acinetobacter baumannii. Description: Antibacterial activity against Acinetobacter baumannii ATCC 19606. The essentials:
as §1

Assay [3] concerns Staphylococcus aureus. Kind of assay: Antibacterial activity against methicillin-resistant Staphylococcus aureus 196. The essentials:
(§2)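 Strains grown on Mueller-Hinton agar. MIC by broth microdilution following CLSI guidelines, taken as the lowest concentration inhibiting bacterial growth. Determined at least three times in independent experiments.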

Assay [4] relates to Escherichia coli. Description: Antibacterial activity against Escherichia coli ATCC 35218. The method, boiled down:
as §1

Assay [5] concerns Escherichia coli. Kind of assay: Antibacterial activity against Escherichia coli 203. The essentials:
as §1

Assay [6] deals with Streptococcus pneumoniae. Kind of assay: Antibacterial activity against Streptococcus pneumoniae ATCC 49169. The essentials: as §1
In assay [7] the test system is Pseudomonas aeruginosa. Description: Antibacterial activity against Pseudomonas aeruginosa 143. The method, boiled down:
as §1

Assay [8] deals with Pseudomonas aeruginosa. Kind of assay: Antibacterial activity against Pseudomonas aeruginosa 142. The method, boiled down: as §1
The subject of assay [9] is Staphylococcus aureus. Kind of assay: Antibacterial activity against Staphylococcus aureus ATCC 29213. The method, boiled down:
as §1

For assay [10], the system named is Neisseria gonorrhoeae. Kind of assay: Antibacterial activity against Neisseria gonorrhoeae ATCC 19424. The method, boiled down:
(§3)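 Agar dilution MIC. Strains were cultured on GC agar with 2% v/v Vitox and 1% haemoglobin. Suspensions of 10^5 CFU/mL were spotted in duplicate onto the same supplemented GC agar containing various compound concentrations, then incubated 24-48 h at 37°C in 5% CO2. The MIC is the lowest concentration inhibiting growth, from at least three independent experiments.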

For assay [11], the system named is Staphylococcus aureus. Description: Antibacterial activity against methicillin-resistant Staphylococcus aureus 197. The method, boiled down:
as §2

Assay [12] has as its system Pseudomonas aeruginosa. Kind of assay: Antibacterial activity against Pseudomonas aeruginosa ATCC 27853. The essentials:
as §1

The subject of assay [13] is Acinetobacter baumannii. Description: Antibacterial activity against Acinetobacter baumannii 140. The method, boiled down: as §1
Assay [14] concerns Acinetobacter baumannii. Description: Antibacterial activity against Acinetobacter baumannii 139. The essentials:
as §1

The subject of assay [15] is Neisseria gonorrhoeae. Description: Antibacterial activity against Neisseria gonorrhoeae WHO C. The essentials: as §3
For assay [16], the system named is Neisseria gonorrhoeae. Kind of assay: Antibacterial activity against Neisseria gonorrhoeae Barla194. The method, boiled down: as §3
Assay [17] concerns Neisseria gonorrhoeae. Description: Antibacterial activity against Neisseria gonorrhoeae WHO Z. The method, boiled down: as §3
Assay [18] concerns Neisseria gonorrhoeae. Kind of assay: Antibacterial activity against Neisseria gonorrhoeae WHO Q. The essentials:
as §3

In assay [19] the test system is Neisseria gonorrhoeae. Description: Antibacterial activity against Neisseria gonorrhoeae WHO O. The method, boiled down:
as §3

Assay [20] concerns Neisseria gonorrhoeae. Kind of assay: Antibacterial activity against Neisseria gonorrhoeae WHO E. The method, boiled down: as §3
Assay [21] concerns Neisseria gonorrhoeae. Kind of assay: Antibacterial activity against Neisseria gonorrhoeae WHO A. The essentials: as §3
The test system of assay [22] is Neisseria gonorrhoeae. Kind of assay: Antibacterial activity against Neisseria gonorrhoeae WHO K. The essentials:
as §3

For assay [23], the system named is Neisseria gonorrhoeae. Description: Antibacterial activity against Neisseria gonorrhoeae WHO G. The method, boiled down:
as §3

For assay [24], the system named is Neisseria gonorrhoeae. Description: Antibacterial activity against Neisseria gonorrhoeae WHO M. The essentials: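 Agar dilution on GC agar base with 2% v/v Vitox and 1% haemoglobin containing graded compound concentrations. Suspensions at 10^5 CFU/mL spotted in duplicate. Incubation 24-48h, 37°C, 5% CO2. MIC taken as the lowest concentration inhibiting growth, determined at least three times in independent experiments.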

Assay [25] has as its system Neisseria gonorrhoeae. Description: Antibacterial activity against Neisseria gonorrhoeae WHO B. The method, boiled down:
as §3

Converted amounts (≈) assume the structure as drawn.

On to `CCCCCCCCCN1CCN(c2c(F)cc3c(=O)c(C(=O)O)cn(C4CC4)c3c2OC)CC1`, for which the MIC was 8 µg/mL (≈ 16.4 µM) in assay [1]; 64 µg/mL (≈ 131 µM) in [2]; not below 64 µg/mL in [3]; 8 µg/mL (≈ 16.4 µM) in assay [4]; more than 64 µg/mL in assay [5]; 2 µg/mL (≈ 4.1 µM) in [6]. In addition, the MIC in [7] is not below 64 µg/mL; in [8], not below 64 µg/mL; in assay [9], 8 µg/mL (≈ 16.4 µM); in [10], 0.25 µg/mL (≈ 0.513 µM); in assay [11], more than 64 µg/mL; in assay [12] it was more than 64 µg/mL. Moreover, the minimum inhibitory concentration (MIC) in [13] and in assay [14] was 64 µg/mL (≈ 131 µM) throughout.
With `CCCCCCCCCCN1CCN(c2c(F)cc3c(=O)c(C(=O)O)cn(C4CC4)c3c2OC)CC1`, the MIC was not below 64 µg/mL in assay [1]; 64 µg/mL (≈ 128 µM) in assay [2]; not below 64 µg/mL in [3]; not below 32 µg/mL in assay [4]; 1 µg/mL (≈ 1.99 µM) in assay [15]; more than 64 µg/mL in assay [5]. Also, the MIC is more than 64 µg/mL in [6]; 256 µg/mL (≈ 510 µM) in [16]; not below 64 µg/mL in [17]; more than 64 µg/mL in assay [7]; more than 64 µg/mL in assay [8]; 2 µg/mL (≈ 3.99 µM) in [18]. Besides, the MIC in [19] was 1 µg/mL (≈ 1.99 µM); in assay [9], 32 µg/mL (≈ 63.8 µM); in [20], 0.25 µg/mL (≈ 0.498 µM); in [10], 0.12 µg/mL (≈ 0.239 µM); in assay [11] it was more than 64 µg/mL; in assay [12] it was more than 64 µg/mL. Also, the MIC is 0.5 µg/mL (≈ 0.997 µM) in assay [21]; 256 µg/mL (≈ 510 µM) in [22]; 8 µg/mL (≈ 15.9 µM) in assay [23]; 64 µg/mL (≈ 128 µM) in assay [13]; not below 64 µg/mL in [14]; not below 64 µg/mL in [24]. The compound also came in with an MIC in assay [25] of 1 µg/mL (≈ 1.99 µM).
Take `CCOCCOCCN1CCN(c2c(F)cc3c(=O)c(C(=O)O)cn(C4CC4)c3c2OC)CC1`: the MIC in assay [4] amounted to 0.5 µg/mL (≈ 1.05 µM); in assay [6] it was 1 µg/mL (≈ 2.09 µM); in assay [9], 0.5 µg/mL (≈ 1.05 µM); in assay [10], 2 µg/mL (≈ 4.19 µM).
On to `CCCCCCCCCCCN1CCN(c2c(F)cc3c(=O)c(C(=O)O)cn(C4CC4)c3c2OC)CC1`, for which the MIC is not below 64 µg/mL in assay [1]; 64 µg/mL (≈ 124 µM) in assay [2]; 64 µg/mL (≈ 124 µM) in assay [3]; 16 µg/mL (≈ 31 µM) in assay [4]; more than 64 µg/mL in assay [5]; 8 µg/mL (≈ 15.5 µM) in assay [6]. Besides, the MIC was more than 64 µg/mL in assay [7]; more than 64 µg/mL in [8]; 32 µg/mL (≈ 62.1 µM) in assay [9]; 0.5 µg/mL (≈ 0.97 µM) in assay [10]; not below 64 µg/mL in [11]; more than 64 µg/mL in assay [12]. The MIC in assay [13] was 64 µg/mL (≈ 124 µM); in assay [14] it was not below 64 µg/mL.
Regarding `O=C(O)c1cn(C2CC2)c2cc(N3CCNCC3)c(F)cc2c1=O` [CIPROFLOXACIN], the MIC in [2] was 0.5 µg/mL (≈ 1.51 µM); in assay [3], more than 32 µg/mL; in assay [15], 0.004 µg/mL (≈ 0.0121 µM); in [5], more than 32 µg/mL; in assay [16] it was 32 µg/mL (≈ 96.6 µM); in [17], more than 32 µg/mL. The MIC in assay [7] is more than 32 µg/mL; in assay [8] it was more than 32 µg/mL; in assay [18] it was 0.008 µg/mL (≈ 0.0241 µM); in [19] it was 0.004 µg/mL (≈ 0.0121 µM); in assay [9] it was 0.25 µg/mL (≈ 0.754 µM); in assay [20] it was 0.002 µg/mL (≈ 0.00604 µM). Besides, the MIC is 0.004 µg/mL (≈ 0.0121 µM) in [10]; more than 32 µg/mL in assay [11]; 0.002 µg/mL (≈ 0.00604 µM) in [21]; not below 32 µg/mL in assay [22]; 0.125 µg/mL (≈ 0.377 µM) in assay [23]; more than 32 µg/mL in assay [13]. For the same compound, the MIC in assay [14] was more than 32 µg/mL; in assay [24], 2 µg/mL (≈ 6.04 µM); in assay [25], 0.008 µg/mL (≈ 0.0241 µM).
For the compound `COc1c(N2C[C@@H]3CCCN[C@@H]3C2)c(F)cc2c(=O)c(C(=O)O)cn(C3CC3)c12` [MOXIFLOXACIN], the MIC is 0.5 µg/mL (≈ 1.25 µM) in [1]; 0.25 µg/mL (≈ 0.623 µM) in [2]; 0.5 µg/mL (≈ 1.25 µM) in [3]; 0.016 µg/mL (≈ 0.0399 µM) in assay [15]; 0.06 µg/mL (≈ 0.149 µM) in assay [6]; 16 µg/mL (≈ 39.9 µM) in assay [16]. The MIC in [17] came out at 2 µg/mL (≈ 4.98 µM); in assay [7], 16 µg/mL (≈ 39.9 µM); in [8], 8 µg/mL (≈ 19.9 µM); in assay [18], 0.016 µg/mL (≈ 0.0399 µM); in assay [19], 0.016 µg/mL (≈ 0.0399 µM); in [9], 0.06 µg/mL (≈ 0.149 µM). Also, the MIC in assay [20] came to 0.004 µg/mL (≈ 0.00996 µM); in assay [10], 0.06 µg/mL (≈ 0.149 µM); in [11] it was 1 µg/mL (≈ 2.49 µM); in assay [12], 1 µg/mL (≈ 2.49 µM); in assay [21], 0.004 µg/mL (≈ 0.00996 µM); in assay [22], 2 µg/mL (≈ 4.98 µM). For the same compound, the minimal inhibitory concentration (MIC) in [23] amounted to 0.03 µg/mL (≈ 0.0747 µM); in [13] it was 4 µg/mL (≈ 9.96 µM); in assay [14], 2 µg/mL (≈ 4.98 µM); in assay [24], 2 µg/mL (≈ 4.98 µM); in [25] it was 0.008 µg/mL (≈ 0.0199 µM).
